This is a sample that favours compounds with a hit; in the whole collection about 6.6% have one here.
HUVEC inhibit: inhibitors of HUVEC proliferation, primary screen, cell-based, 384-well. CellTiter-Glo luminescence, 72 h; active compounds read low. viability, % at 10 µM (by protocol). 86,000 compounds, 1.1% hits;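 active = viability at or below 30%; inactive = viability above 30%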;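 also: 100% = median luminescence of DMSO-only cell control wells on each plate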
Lung fibro prol: antiproliferative effect on LL 47 fibroblasts – human, LL 47 cells, CellTiter-Glo luminescence, primary screen; LL 47 human lung fibroblast viability, ATP luminescence; active compounds read low; viability, % at 10 µM; 85,000 compounds, 1.1% hits; AID 719, 2007;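 active = viability at or below 50% in the single dose screen; inactive = viability above 50%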;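 also: compound exposure lasted 72 h before the ATP readout; 100% = median luminescence of untreated cell-only wells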
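Material: human LL 47 lung fibroblast cells; quantity: 1,150 cells/well; medium: IMEM plus 15% FBS; doses: 0.1% DMSO in all compound wells; timing: overnight attachment after seeding, then 72 h compound exposure at 37 °C; detection: CellTiter-Glo luminescence; measure: % viability of median cell-only signal; controls: cell-only wells, no compound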
H69AR inhibit: proliferation blockers of H69AR lung cancer cells, primary screen, cell-based, human, 86K library; AID 598, 2007; 85,000 compounds, 6% hits; H69AR lung tumor viability, ATP luminescence, 72 h; active compounds read low; viability, % at 10 µM;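 active = viability at or below 40%; inactive = viability above 40%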;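 also: multidrug resistant small cell line overexpressing MRP-1 efflux transporter; 100% = mean luminescence of untreated control wells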
Jurkat viability: cytotoxicity toward Jurkat T cells, primary screen, cytotoxicity control, cell-based, Jurkat E6.1, 60K MLSMR library. Jurkat E6.1 viability, ATP luminescence, 48 h. 56,000 compounds, 1.2% hits. inhibition, % at 4 µM. AID 463, 2006;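 active = inhibition above the mean inhibition of all tested compounds plus 3 SD, cut at about 28% in these data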
* = called active by the depositor.

How did O=C(CSc1nnc(-c2cccc(S(=O)(=O)N3CCCCC3)c2)o1)NCCC1=CCCCC1 do in these assays?
HUVEC inhibit: 80; Lung fibro prol: 108; H69AR inhibit: 61; Jurkat viability: 7

Results for CC(=O)CSc1nnc(-c2ccc(S(=O)(=O)N3CCC(C)CC3)cc2)o1 ?
HUVEC inhibit: 90; Lung fibro prol: 92; H69AR inhibit: 93

Results for COc1cccc(C2CC(=O)Nc3cc4c(cc32)OCCO4)c1OC(C)C (centres undefined) ?
HUVEC inhibit: 96; Lung fibro prol: 95; H69AR inhibit: 27*; Jurkat viability: 10

What do the screens show for `CCc1ccc2c(c1)/C(=C/C(=O)c1cccs1)C(=O)N2`?
HUVEC inhibit: 67; Lung fibro prol: 6.5*; H69AR inhibit: 1.7*

How did CCOC(=O)Cc1csc(NC(=O)c2c(O)c3ccccc3n(CC(C)C)c2=O)n1 do in these assays?
HUVEC inhibit: 86; Lung fibro prol: 104; H69AR inhibit: 17*

Results for Cc1ccc(C)c2[nH]c(=O)c(CN(CC3CCCO3)C(=O)NC3CCCCC3)cc12 (centres undefined) ?
HUVEC inhibit: 91; Lung fibro prol: 97; H69AR inhibit: 56; Jurkat viability: -1

Results for O=S(=O)(c1cccs1)N1CCc2ccccc21 ?
HUVEC inhibit: 103; Lung fibro prol: 102; H69AR inhibit: 98; Jurkat viability: -3

How did CN(C)CCNC(=O)c1ccc(CS(=O)(=O)c2ccc(Br)cc2)o1 do in these assays?
HUVEC inhibit: 102; Lung fibro prol: 99; H69AR inhibit: 97; Jurkat viability: 0

How did O=C1CC(c2cccc(Cl)c2)Cc2nc(N3CCN(c4ccccc4)CC3)ncc21 (centres undefined) do in these assays?
HUVEC inhibit: 85; Lung fibro prol: 92; H69AR inhibit: 97; Jurkat viability: 4

Results for O=C(COc1ccc(Br)cc1)N1CCC(c2ccccc2)C1 (centres undefined) ?
HUVEC inhibit: 109; Lung fibro prol: 98; H69AR inhibit: 93

Results for CC(=O)c1c(C)[nH]c(C(=O)OCCCCN2C(=O)c3ccccc3C2=O)c1C ?
HUVEC inhibit: 79; Lung fibro prol: 90; H69AR inhibit: 88; Jurkat viability: 67*

How did CCC1CCCCN1C(=O)Cn1c(C(=O)OC)cc2ccsc21 (centres undefined) do in these assays?
HUVEC inhibit: 94; Lung fibro prol: 95; H69AR inhibit: 86; Jurkat viability: 4

What do the screens show for `CCOC(=O)CC(N)c1ccc2c(c1)OCO2` (centres undefined)?
HUVEC inhibit: 97; Lung fibro prol: 92; H69AR inhibit: 91; Jurkat viability: 0

Results for CC(=O)Nc1ccc(NC(=O)c2ccco2)cc1 ?
HUVEC inhibit: 101; Lung fibro prol: 105; H69AR inhibit: 96; Jurkat viability: 11

How did Cc1cc(N2CCC(C)CC2)nc(-n2nc(C)cc2C)n1 do in these assays?
HUVEC inhibit: 121; Lung fibro prol: 93; H69AR inhibit: 1.7*; Jurkat viability: 7

How did CCOC(=O)c1cc2occc2n1CC(=O)N1CCCc2ccccc21 do in these assays?
HUVEC inhibit: 84; Lung fibro prol: 100; H69AR inhibit: 75; Jurkat viability: 0

What do the screens show for `COc1ccc(C)cc1-n1c(-c2ccncc2)n[nH]c1=S`?
HUVEC inhibit: 98; Lung fibro prol: 96; H69AR inhibit: 63; Jurkat viability: 6

What do the screens show for `CCn1ccc(C(=O)NC2=C(C#N)CCC2)n1`?
HUVEC inhibit: 105; Lung fibro prol: 104; H69AR inhibit: 91

What do the screens show for `CCOC(=O)c1ccccc1NS(=O)(=O)c1ccccc1`?
HUVEC inhibit: 102; Lung fibro prol: 104; H69AR inhibit: 100; Jurkat viability: 1

How did O=C(c1ccccc1)c1nn(-c2ccccc2)c2nnc(Cc3ccccc3)c(=O)n12 do in these assays?
HUVEC inhibit: 58; Lung fibro prol: 104; H69AR inhibit: 32*

What do the screens show for `C=CCn1c(SCC(=O)Nc2sccc2C(N)=O)nc2sc(CC)cc2c1=O`?
HUVEC inhibit: 73; Lung fibro prol: 86; H69AR inhibit: 40*

What do the screens show for `CC1(C)Cc2ccccc2-c2nnc(SCC(=O)N3CCN(c4ccccc4)CC3)n21`?
HUVEC inhibit: 82; Lung fibro prol: 99; H69AR inhibit: 89; Jurkat viability: 10

Results for Cc1cccc(C=Nc2ccccc2C(N)=O)c1 ?
HUVEC inhibit: 63; Lung fibro prol: 58; H69AR inhibit: 23*

Results for CCOC(=O)/C(=C\c1ccc([N+](=O)[O-])o1)NC(=O)c1ccccc1 ?
HUVEC inhibit: 69; Lung fibro prol: 86; H69AR inhibit: 81

What do the screens show for `CCOC(=O)CC(=O)CSc1nc2c(c(C)c1C#N)CCC2`?
HUVEC inhibit: 78; Lung fibro prol: 103; H69AR inhibit: 12*; Jurkat viability: -5

How did C=C(C)COc1ccc(-c2n[nH]c(C)c2-c2ccc(Br)cc2)c(O)c1 do in these assays?
HUVEC inhibit: 3.8*; Lung fibro prol: 32*; H69AR inhibit: 6.6*

How did FC(F)(F)c1cc(-c2ccco2)nc(NCc2cccnc2)n1 do in these assays?
HUVEC inhibit: 55; Lung fibro prol: 96; H69AR inhibit: 29*

How did CCOC(=O)COc1ccc(S(=O)(=O)N2CCc3ccccc3C2)cc1 do in these assays?
HUVEC inhibit: 6.2*; Lung fibro prol: 61; H69AR inhibit: 92; Jurkat viability: -6

How did CCCc1cc(-c2[nH]ncc2-c2ccc3c(c2)OCCCO3)c(O)cc1OC do in these assays?
HUVEC inhibit: 5.5*; Lung fibro prol: 80; H69AR inhibit: 18*

What do the screens show for `Cc1cnc(C(=O)OCC(=O)N2c3ccccc3NC(=O)C2(C)C)cn1`?
HUVEC inhibit: 88; Lung fibro prol: 101; H69AR inhibit: 95; Jurkat viability: 2

How did COc1ccc(C(=O)c2c(C(F)(F)F)oc3c2C(=O)c2ccccc2C3=O)cc1OC do in these assays?
HUVEC inhibit: 4.7*; Lung fibro prol: 2.4*; H69AR inhibit: 1.6*

What do the screens show for `CCN(CC)C(=O)CC(c1ccc(F)cc1)c1ccco1` (centres undefined)?
HUVEC inhibit: 101; Lung fibro prol: 104; H69AR inhibit: 86; Jurkat viability: -4

How did O=C(Nc1ccc(N2CCOCC2)c(Cl)c1)c1c(F)c(F)c(F)c(F)c1F do in these assays?
HUVEC inhibit: 90; Lung fibro prol: 87; H69AR inhibit: 32*; Jurkat viability: -2

Results for O=C(c1cncc(Br)c1)N1CCCc2ccccc21 ?
HUVEC inhibit: 100; Lung fibro prol: 99; H69AR inhibit: 105

Results for CCN(CC)CC(=O)Nc1ccc2c(c1)Nc1ccccc1CC2 ?
HUVEC inhibit: 34; Lung fibro prol: 77; H69AR inhibit: 4.0*; Jurkat viability: 4

What do the screens show for `CCOc1ccc(-n2c(Cc3ccccc3)nnc2SCc2c(C)noc2C)cc1`?
HUVEC inhibit: 99; Lung fibro prol: 95; H69AR inhibit: 78; Jurkat viability: 3

What do the screens show for `CC(=O)[C@@]1(O)CC[C@H]2[C@@H]3CCC4=CC(=O)CC[C@]4(C)[C@H]3[C@@H](O)C[C@@]21C`?
HUVEC inhibit: 97; Lung fibro prol: 94; H69AR inhibit: 92

How did N=c1c2c(-c3ccccc3)c(-c3ccccc3)n(Cc3ccccc3)c2ncn1CCO do in these assays?
HUVEC inhibit: 3.3*; Lung fibro prol: 22*; H69AR inhibit: 1.9*

How did C=CCN(C)CCCNC(=O)/C=N/O do in these assays?
HUVEC inhibit: 75; Lung fibro prol: 103; H69AR inhibit: 91

What do the screens show for `COc1cccc(C2=CC(c3cccc(OC)c3OC)n3nnnc3N2)c1` (centres undefined)?
Jurkat viability: 67*

High-throughput results as filed in PubChem BioAssay.
